Results of several laboratories.
Each line is one published result; the experiments were not run side by side. pEC50, pIC50, pKd, pKi: −log10 of the molar value.
Phosphatidylserine lipase ABHD16A: Phosphatidylserine lipase ABHD16A (Homo sapiens, UniProt O95870)

The pIC50 of `CN1CCC[C@H]1c1cccnc1` is reported as about 4.40 (Urea transporter 1 (Slc14a1, Rattus norvegicus, UniProt P97689); transporter uptake, inhibitor).
`CC(C)C[C@H](NC(=O)[C@H](Cc1ccccc1)NC(=O)[C@H](Cc1ccc(O)cc1)NC(=O)CNC(=O)[C@H](CCCCN)NC(=O)[C@H](CO)NC(=O)[C@H](CCC(N)=O)NC(=O)CNC(=O)[C@@H](NC(=O)[C@H](CO)NC(=O)[C@@H]1CCCN1C(=O)[C@H](CO)NC(=O)[C@H](CCC(N)=O)NC(=O)[C@H](Cc1ccc(O)cc1)NC(=O)[C@H](CCC(=O)O)NC(=O)[C@H](C)NC(=O)[C@H](CCCCN)NC(=O)[C@@H](N)Cc1ccccc1)C(C)C)C(=O)N[C@@H](Cc1ccccc1)C(=O)N[C@@H](CCCNC(=N)N)C(=O)N1CCC[C@H]1C(=O)N[C@@H](CCCNC(=N)N)C(=O)N[C@@H](CC(N)=O)C(N)=O` has a pEC50 of 9.35 (Neuromedin-U receptor 1 (NMUR1, Homo sapiens, UniProt Q9HB89); inositol phosphate, agonist).
For `CC(C)CCC[C@@H](C)[C@H]1CC[C@H]2[C@@H]3C[C@@H](n4cncc4CCN)[C@@]4(O)C[C@@H](O)CC[C@]4(C)[C@H]3CC[C@]12C`, the pIC50 was under 4.00 (Bifunctional epoxide hydrolase 2 (EPHX2, Homo sapiens, UniProt P34913); enzyme activity, inhibitor).
For `CC(=O)CC(=O)C(=O)O`, the pKi was 5.85 (4-hydroxy-tetrahydrodipicolinate synthase (dapA, Escherichia coli K-12, UniProt P0A6L2); enzyme activity, inhibitor, absorbance).
For `CC(C)[C@@H]1NC(=O)[C@@H]2CCCN2C(=O)[C@H](Cc2ccccc2)NC(=O)CSC[C@@H](C(=O)N[C@@H](Cc2ccc(O)cc2)C(N)=O)NC(=O)[C@H](Cc2c[nH]c3ccccc23)NC(=O)[C@H](CCCCN)NC(=O)[C@H](Cc2ccccc2)N(C)C(=O)[C@H](Cc2ccccc2)NC1=O`, the pIC50 was 6.74 (Stimulator of interferon genes protein (STING1, Homo sapiens, UniProt Q86WV6, H232R); ligand displacement, TR-FRET).
The pIC50 of `O=C(CCCc1ccc(N(CCCl)CCCl)cc1)NCCC1CCN(CCOc2ccc(Oc3c(-c4ccc(O)cc4)sc4cc(O)ccc34)cc2)CC1` is reported as 7.17 (Estrogen receptor beta (ESR2, Homo sapiens, UniProt Q92731); ligand displacement, radioligand).
The pKd of `Nc1nccc(-c2cccc(-c3ccccc3)c2)n1` is reported as 7.19 (Phosphatidylinositol 5-phosphate 4-kinase type-2 gamma (PIP4K2C, Homo sapiens, UniProt Q8TBX8); binding).
`Cn1cc(-c2cc(F)cc(N3CCn4c(cc5c4CCCC5)C3=O)c2CO)cc(Nc2ccc(N3CCN(C4COC4)CC3)cn2)c1=O` gave a pKi of 5.97 (Tyrosine-protein kinase Lck (LCK, Homo sapiens, UniProt P06239); enzyme activity, inhibitor, FRET).
`CCCCCCCCCCCCCC1OC(=O)/C1=C\CCCCCS(N)(=O)=O` (stereo not drawn) gave a pIC50 of 6.00 to 6.30 (Phosphatidylserine lipase ABHD16A; enzyme activity, inhibitor).
`c1c[nH]cn1` gave a pKd of 4.25 (Nitric oxide synthase, inducible (Nos2, Mus musculus, UniProt P29477); binding).
With `O=C(O)C1=CC(O)CC1` (stereo not drawn) the pKi was 5.80 (Calcium/calmodulin-dependent protein kinase type II subunit alpha (Rattus norvegicus, UniProt P11275); cell-free assay, radioligand; pH 6).
With `CCCCCCCCCCCCCC1OC(=O)/C1=C\CCCCC(N)=O` (stereo not drawn) the pIC50 was 6.30 to 6.70 (Phosphatidylserine lipase ABHD16A; cell-free assay, inhibitor).
